Converted amounts (≈) assume the structure as drawn. The source made the active and inactive calls. The calls are words filed in the database; no cut-off is given here.
Key:
[1] = system: MIA PaCa-2; assay: Induction of apoptosis in human MIAPaCa2 cells assessed as chromatin condensation in nuclei after 24 hrs by scanning electron microscopy; format: functional, cell-based
Summary of the method: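 Cells exposed to different compound concentrations for 24 h on coverslips, fixed in 2.5% glutaraldehyde in 0.1 M phosphate buffer pH 7.2 (4 °C, 24 h), postfixed in 1% OsO4 4 h, ethanol-dehydrated, critical-point dried with HMDS, gold-coated, imaged at 20 kV.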

[2] = Half life in mouse hepatocytes at 3 uM after 180 mins by LC-MS/MS analysis; format: ADME, cell-based, Hepatocyte
[3] = Growth inhibition of human SW630 cells after 48 hrs by MTT assay; format: functional; conditions: SW630, 48 h
Summary of the method: (§1)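 Cancer cell lines sourced from the National Cancer Institute (USA). Cells kept in appropriate growth medium at 37 °C, 95% humidity, 5% CO2. Antiproliferation read by tetrazolium (MTT) assay. GI50 values were determined only for compounds selected after an initial single-concentration screen.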

[4] = Half life in mouse liver microsomes at 100 uM after 30 mins by LC-MS/MS analysis; format: ADME, microsome
Summary of the method: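 Parent loss followed over time to give half-life, with NADPH as cofactor for microsomal phase I metabolism.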

[5] = system: HOP-62; assay: Growth inhibition of human HOP62 cells after 48 hrs by MTT assay; format: functional; conditions: HOP-62, 48 h; summary of the method: as §1
[6] = target: CDK9/cyclin T1 (Homo sapiens) (UniProt O60563+P50750); assay: Inhibition of CDK9/cyclin T1 (unknown origin) at 0.5 uM using YSPTSPSYSPTSPSYSPTSPKKK as substrate after 30 mins in presence of [33P]-gamma-ATP by filter binding assay relative to control; format: protein-complex assay
[7] = Thermodynamic equilibrium solubility of compound in SGF at pH 1.2 after 5 hrs by shake flask method; format: physicochemical; conditions: read-out: Therm_solubility
[8] = system: Lung; assay: Drug uptake in BALB/c mouse lung at 30 mg/kg, po after 8 hrs; format: ADME, organism-based; conditions: in vivo
[9] = target: Cytochrome P450 3A4 (Homo sapiens, UniProt P08684); assay: Inhibition of human CYP3A4 using fluorogenic substrate preincubated with co-factor for 10 mins followed by enzyme-substrate addition by fluorometric method; format: ADME
Chain of Cytochrome P450 3A4 (P08684 whole entry): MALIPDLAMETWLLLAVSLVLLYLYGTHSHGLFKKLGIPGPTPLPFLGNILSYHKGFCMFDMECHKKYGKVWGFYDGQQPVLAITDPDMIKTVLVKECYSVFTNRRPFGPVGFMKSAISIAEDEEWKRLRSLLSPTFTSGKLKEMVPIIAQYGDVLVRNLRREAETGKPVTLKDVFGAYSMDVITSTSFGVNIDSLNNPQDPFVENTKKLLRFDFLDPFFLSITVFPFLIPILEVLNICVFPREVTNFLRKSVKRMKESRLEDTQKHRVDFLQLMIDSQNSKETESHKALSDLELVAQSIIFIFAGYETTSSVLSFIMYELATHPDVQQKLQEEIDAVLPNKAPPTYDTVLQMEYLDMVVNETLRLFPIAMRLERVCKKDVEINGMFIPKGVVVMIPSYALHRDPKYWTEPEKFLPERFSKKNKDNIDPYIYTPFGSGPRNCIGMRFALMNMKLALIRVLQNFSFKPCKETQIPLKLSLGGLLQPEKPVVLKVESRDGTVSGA
Summary of the method: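 Cofactor plus test item or vehicle, in triplicate, preincubated 10 min at 37 °C; prewarmed enzyme–substrate mix added and incubated at 37 °C with shaking. Quench: acetonitrile (CYP2C19, CYP3A4) or 0.25 M Tris in 60% methanol (CYP2C9, CYP2D6). Metabolite fluorescence read; % inhibition computed against enzyme controls and enzyme-free blanks.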

[10] = n-octanol-PBS distribution co-efficient, log D of compound at pH 7.4 by shake flask method; format: physicochemical
[11] = Initial concentration in BALB/c mouse at 1 mg/kg, iv by LC-MS/MS analysis; format: ADME, organism-based; conditions: in vivo
[12] = system: Lung; assay: Drug uptake in Sprague-Dawley rat lung at 30 mg/kg, po after 8 hrs; format: ADME, organism-based; conditions: in vivo
[13] = Intrinsic clearance in mouse hepatocytes assessed per million cells at 3 uM after 180 mins by LC-MS/MS analysis; format: ADME, cell-based, Hepatocyte; conditions: read-out: CLH
[14] = Growth inhibition of mouse adenocarcinoma cells after 48 hrs by MTT assay; format: functional; conditions: Adenocarcinoma cell
[15] = AUC (0 to infinity) in BALB/c mouse at 1 mg/kg, iv by LC-MS/MS analysis; format: ADME, organism-based; design: dose 1 mg/kg, route intravenous, time infinity; conditions: in vivo
[16] = system: Kidney; assay: Drug uptake in Sprague-Dawley rat kidney at 30 mg/kg, po after 8 hrs; format: ADME, organism-based; conditions: in vivo
[17] = system: Mus musculus; assay: Toxicity in CD1 nude mouse xenografted with human MIAPaCa2 cells assessed as mortality at 50 mg/kg, po qd administered on day 10 to 25 post tumor inoculation; format: organism-based; conditions: in vivo
[18] = target: Voltage-gated inwardly rectifying potassium channel KCNH2 (Homo sapiens, UniProt Q12809); assay: Inhibition of [3H]-astemizole binding to human ERG expressed in HEK293 cell membranes by scintillation counting method
Chain of Voltage-gated inwardly rectifying potassium channel KCNH2 (Q12809 whole entry): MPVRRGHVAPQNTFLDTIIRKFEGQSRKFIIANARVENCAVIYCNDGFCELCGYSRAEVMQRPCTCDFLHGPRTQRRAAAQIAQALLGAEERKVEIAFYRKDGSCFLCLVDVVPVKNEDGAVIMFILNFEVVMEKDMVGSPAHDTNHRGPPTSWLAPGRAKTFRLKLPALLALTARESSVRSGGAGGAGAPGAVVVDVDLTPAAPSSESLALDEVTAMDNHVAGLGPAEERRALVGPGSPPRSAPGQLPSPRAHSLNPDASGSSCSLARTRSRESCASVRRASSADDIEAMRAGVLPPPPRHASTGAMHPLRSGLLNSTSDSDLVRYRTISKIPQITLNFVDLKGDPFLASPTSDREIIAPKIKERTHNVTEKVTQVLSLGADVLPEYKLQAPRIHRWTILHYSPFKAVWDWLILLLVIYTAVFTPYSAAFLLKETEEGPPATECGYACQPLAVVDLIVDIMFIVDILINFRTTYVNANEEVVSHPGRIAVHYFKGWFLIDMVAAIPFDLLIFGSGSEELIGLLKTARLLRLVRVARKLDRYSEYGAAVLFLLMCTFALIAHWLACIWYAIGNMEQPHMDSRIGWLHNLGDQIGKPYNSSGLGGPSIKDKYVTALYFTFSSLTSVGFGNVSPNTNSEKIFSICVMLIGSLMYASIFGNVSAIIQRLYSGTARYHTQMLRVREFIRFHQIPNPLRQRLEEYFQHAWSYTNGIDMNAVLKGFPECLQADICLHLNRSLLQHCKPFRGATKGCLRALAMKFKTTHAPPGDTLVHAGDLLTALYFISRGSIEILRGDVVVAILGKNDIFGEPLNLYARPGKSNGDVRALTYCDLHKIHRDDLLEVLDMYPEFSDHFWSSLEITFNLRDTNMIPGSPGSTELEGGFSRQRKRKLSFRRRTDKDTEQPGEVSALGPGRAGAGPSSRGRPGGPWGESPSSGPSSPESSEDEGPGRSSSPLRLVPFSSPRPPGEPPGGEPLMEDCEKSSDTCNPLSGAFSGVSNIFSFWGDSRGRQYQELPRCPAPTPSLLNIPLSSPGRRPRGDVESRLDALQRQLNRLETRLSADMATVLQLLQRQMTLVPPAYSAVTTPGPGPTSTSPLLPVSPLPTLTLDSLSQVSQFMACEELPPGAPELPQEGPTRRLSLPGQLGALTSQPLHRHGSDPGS

[19] = Cmax in BALB/c mouse at 10 mg/kg, po by LC-MS/MS analysis; format: ADME, organism-based; design: dose 10 mg/kg, route oral; conditions: in vivo
[20] = Cmax in BALB/c mouse at 1 mg/kg, iv by LC-MS/MS analysis; format: ADME, organism-based; design: dose 1 mg/kg, route intravenous; conditions: in vivo
[21] = AUC (0 to infinity) in BALB/c mouse at 10 mg/kg, po by LC-MS/MS analysis; format: ADME, organism-based; design: dose 10 mg/kg, time infinity, route oral; conditions: in vivo
[22] = system: HOP-92; assay: Growth inhibition of human HOP92 cells after 48 hrs by MTT assay; format: functional; conditions: HOP-92, 48 h; summary of the method: as §1
[23] = Protein binding in dog plasma at 3 uM after 5 hrs by equilibrium dialysis method; format: ADME, cell-free, Canis lupus familiaris; conditions: read-out: PPB (converted)
[24] = system: MDA-MB-468; assay: Growth inhibition of human MDA-MB-468 cells after 48 hrs by MTT assay; format: functional; conditions: MDA-MB-468, 48 h; summary of the method: as §1
[25] = system: Mus musculus; assay: Toxicity in CD1 nude mouse xenografted with human MIAPaCa2 cells assessed as change in body weight at 25 to 50 mg/kg, po qd administered on day 10 to 25 post tumor inoculation; format: organism-based; conditions: in vivo
[26] = Intrinsic clearance in human hepatocytes assessed per million cells at 3 uM after 180 mins by LC-MS/MS analysis; format: ADME, cell-based, Hepatocyte; conditions: read-out: CLH
Summary of the method: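 Intrinsic clearance obtained from substrate disappearance over time, reported per mg protein (microsomes, S9) or per 10^6 cells (hepatocytes).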

[27] = system: MIA PaCa-2; assay: Disruption of mitochondrial membrane potential in human MIAPaCa2 cells by Rh123 dye-based assay; format: functional, cell-based
[28] = system: Ehrlich; assay: Antitumor activity against Swiss mouse EAC allografted in Swiss albino mouse assessed as tumor growth inhibition at 70 mg/kg, po administered for 9 day measured on day 13 relative to control; format: functional; conditions: read-out: TGI
[29] = system: Liver; assay: Drug uptake in Sprague-Dawley rat liver at 30 mg/kg, po after 8 hrs; format: ADME, organism-based; conditions: in vivo
[30] = system: MIA PaCa-2; assay: Cell cycle arrest in human MIAPaCa2 cells assessed as accumulation at G2 phase at 1.5 uM after 24 hrs by propidium iodide staining-based flow cytometric method (reference value: 30%); format: functional
[31] = system: HCT-116; assay: Antitumor activity against human HCT116 cells xenografted in CD1 nude mouse assessed as tumor growth inhibition at 25 mg/kg, po qd administered on day 10 to 25 post tumor inoculation; format: functional, organism-based
[32] = target: CDK4/Cyclin D3 (Homo sapiens) (UniProt P11802+P30281); assay: Inhibition of full length wild type human CDK4/cyclin D3 expressed in mammalian expression system at 0.5 uM by KINOMEscan method relative to control
Summary of the method: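 Competition binding screen (KINOMEscan) at 0.5 μM; primary binding read out as % of control, lower values indicating stronger interaction.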

[33] = Toxicity in po dosed Swiss albino mouse allografted with Swiss mouse EAC administered for 9 day; format: organism-based; conditions: in vivo
[34] = system: MIA PaCa-2; assay: Induction of apoptosis in human MIAPaCa2 cells assessed as caspase-3 cleavage by Western blot method; format: functional, cell-based
Summary of the method: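 Lysate protein quantified against a BSA standard; 70 μg resolved by SDS-PAGE, transferred to PVDF overnight at 4 °C, 30 V; blocked 1 h in 5% nonfat milk/TBST; primary antibodies 2–4 h, HRP anti-mouse secondary 1 h; ECL detection on X-ray film.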

[35] = system: DU-145; assay: Growth inhibition of human DU145 cells after 48 hrs by MTT assay; format: functional; conditions: DU-145, 48 h; summary of the method: as §1
[36] = Tmax in Sprague-Dawley rat at 3 mg/kg, po by LC-MS/MS analysis; format: ADME, organism-based; conditions: in vivo

**Q.** Which Activity [1] does the source give for `CN1CC[C@H](c2c(O)cc(O)c3c(=O)cc(/C=C/c4c(Cl)cccc4Cl)oc23)[C@H](O)C1` here?
**A.** The Activity was “Active”.

**Q.** And the half-life at 3 µM [2]?
**A.** Its half-life at 3 µM is 186 min.

**Q.** What about the GI50 [3] of the same compound?
**A.** The GI50 was 0.3 µM.

**Q.** What about the half-life at 100 µM [4] of the same compound?
**A.** Its half-life at 100 µM is greater than 30 min.

**Q.** And the GI50 [5]?
**A.** The GI50 was 7 µM.

**Q.** What about the inhibition [6] of the same compound?
**A.** The inhibition was 94%.

**Q.** And the solubility thermodynamic at 5 h [7]?
**A.** The solubility thermodynamic at 5 h was 8.81 µg/mL (≈ 19.1 µM).

**Q.** What about the Drug uptake [8] of the same compound?
**A.** Its Drug uptake is “Active”.

**Q.** And the IC50 [9]?
**A.** Its IC50 is greater than 20 µM.

**Q.** What about the logD [10] of the same compound?
**A.** Its logD is 1.65.

**Q.** What about the C0 [11] of the same compound?
**A.** Its C0 is 859 ng/mL.

**Q.** What about the Drug uptake [12] of the same compound?
**A.** Its Drug uptake is “Active”.

**Q.** What about the hepatocyte CLint at 3 µM [13] of the same compound?
**A.** The hepatocyte CLint at 3 µM was 14.9 µL/min/1e6 cells.

**Q.** What about the GI50 [14] of the same compound?
**A.** Its GI50 is 1.2 µM.

**Q.** And the AUC(0-inf) [15]?
**A.** The AUC(0-inf) was 0.653 µM·h.

**Q.** And the Drug uptake [16]?
**A.** Its Drug uptake is “Active”.

**Q.** What about the Activity [17] of the same compound?
**A.** The Activity was “Non-Toxic”.

**Q.** And the IC50 [18]?
**A.** Its IC50 is greater than 50 µM.

**Q.** What about the Cmax [19] of the same compound?
**A.** Its Cmax is 670 to 1290 nM.

**Q.** What about the Cmax [20] of the same compound?
**A.** The Cmax was 677 nM.

**Q.** And the AUC(0-inf) [21]?
**A.** The AUC(0-inf) was 4.4 µM·h.

**Q.** And the GI50 [22]?
**A.** The GI50 was 3 µM.

**Q.** What about the fraction unbound at 5 h, 3 µM [23] of the same compound?
**A.** Its fraction unbound at 5 h, 3 µM is 0.05.

**Q.** And the GI50 [24]?
**A.** The GI50 was 4 µM.

**Q.** And the Activity [25]?
**A.** Its Activity is “Non-Toxic”.

**Q.** And the hepatocyte CLint at 3 µM [26]?
**A.** Its hepatocyte CLint at 3 µM is 4.8 µL/min/1e6 cells.

**Q.** And the Activity [27]?
**A.** Its Activity is “Active”.

**Q.** What about the inhibition in vivo at 70 mg/kg [28] of the same compound?
**A.** The inhibition in vivo at 70 mg/kg was 31%.

**Q.** And the Drug uptake [29]?
**A.** Its Drug uptake is “Active”.

**Q.** And the Activity [30]?
**A.** Its Activity is 19%.

**Q.** What about the TGI [31] of the same compound?
**A.** Its TGI is “inactive”.

**Q.** What about the inhibition [32] of the same compound?
**A.** Its inhibition is greater than 98%.

**Q.** What about the MTD at 216 h [33] of the same compound?
**A.** The MTD at 216 h was 100 mg/kg.

**Q.** What about the Activity [34] of the same compound?
**A.** The Activity was “Dose-dependent effect”.

**Q.** What about the GI50 [35] of the same compound?
**A.** Its GI50 is 5 µM.

**Q.** What about the Tmax [36] of the same compound?
**A.** The Tmax was 30 min.
